# Source: PubChem
# Most compounds without a hit are left out; they make up all but 2.5% or so of the library.
# CTSL1 counter: counter-screen for PFM18AAP inhibitors: inhibitors of F. hepatica cathepsin L1 | recombinant F. hepatica cathepsin L1, Z-Leu-Arg-MCA fluorescence | inhibition, % at 5.96 µM | 300,000 compounds, 0.49% hits | AID 1906;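 active = inhibition above the mean of all tested compounds plus 3 SD, set per screening campaign, cut at about 17% in these data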;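 note: 0% = plate median of test compound wells and 100% = 1 µM Z-Phe-Ala-diazomethylketone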
# PAD4 FP inh: PAD4 (human) enzyme inhibition; inhibition, % at 6.36 µM; recombinant PAD4, RCA probe fluorescence polarization; 330,000 compounds, 0.41% hits; AID 485272; Q9UM07;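 active = percent inhibition above a cutoff equal to the mean of all tested compounds plus 3 SD, cut at about 15% in these data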;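 note: 0% = PAD4 with RCA probe and DMSO and 100% = probe without PAD4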
# TDP2 inh: blocks human TDP2 phosphodiesterase activity. O95551. recombinant TDP2, T5PNP hydrolysis, p-nitrophenol absorbance 415 nm. inhibition, % at 12.8 µM. 370,000 compounds, 0.34% hits;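 active = inhibition above the mean of all tested compounds plus 3 SD, set per campaign, cut at about 25% in these data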;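 note: 0% = DMSO with enzyme and 100% = buffer with substrate but no TDP2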
#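 Evaluation: % inhibition relative to enzyme-containing and enzyme-free wells. Material: recombinant human TDP2. Benchmarks: enzyme-free and DMSO wells. Timing: enzyme reaction with compound for 2 h at 37 °C. Compound dosing: 12.8 µM only. Measured by: p-Nitrophenol epi absorbance. Reagent: T5PNP substrate at 5 mM, a TopII-DNA adduct mimic. Replication: single well per compound.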
# PRMT1 FP inh: inhibitors of human PRMT1; Q99873; recombinant PRMT1, activity-based probe fluorescence polarization; inhibition, % at 2.79 µM; 370,000 compounds, 1.3% hits; AID 652257;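 active = inhibition above about 21% made by adding two undisclosed values, limit read from the data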
# Target sequence (Q99873 whole entry, looked up): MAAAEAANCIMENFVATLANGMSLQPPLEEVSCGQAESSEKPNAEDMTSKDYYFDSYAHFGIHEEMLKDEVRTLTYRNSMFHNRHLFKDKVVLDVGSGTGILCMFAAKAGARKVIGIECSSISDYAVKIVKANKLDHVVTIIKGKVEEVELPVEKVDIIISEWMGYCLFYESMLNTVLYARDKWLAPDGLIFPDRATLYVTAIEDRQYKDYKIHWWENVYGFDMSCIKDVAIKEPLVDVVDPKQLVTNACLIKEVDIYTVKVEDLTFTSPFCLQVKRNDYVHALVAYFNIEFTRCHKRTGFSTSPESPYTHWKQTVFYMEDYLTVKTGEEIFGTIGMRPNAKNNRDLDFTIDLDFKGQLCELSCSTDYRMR
# GSTO1 counter: GSTO1 inhibition, counter-screen for RBBP9 inhibitors | recombinant GSTO1, activity-based probe fluorescence polarization | P78417 | 300,000 compounds, 1.1% hits | AID 1974 | inhibition, % at 5.96 µM;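 active = inhibition above the campaign mean inhibition plus 3 SD, cut at about 35% in these data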;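 note: 0% = GSTO1-1 with DMSO and 100% = wells lacking GSTO1-1 enzyme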
# * marks the source's active call; other numbers are inactive results; / = no result given.
SMILES,CTSL1 counter,PAD4 FP inh,TDP2 inh,PRMT1 FP inh,GSTO1 counter
Cc1nn(C)c(C)c1NC(=O)Nc1ccc(Cl)c(Cl)c1,20*,-2,-9,-5,3
O=c1[nH]c(=S)[nH]c2c1C(c1ccc(Br)cc1)c1c([nH]c(=S)[nH]c1=O)O2,8,-23,53*,45*,-236
CCOCC(=O)Nc1cc(C(=O)OC)ccc1C(=O)OC,5,5,-1,-1,37*
COc1cccc(NC(=O)Nc2nc3ncccn3c2-c2ccc(C)cc2)c1,/,/,3,1,/
Cc1ccc(-c2ccc(C(=O)O)[nH]2)cc1,1,1,-15,-3,6
COC(=O)C1=C(C)N(Cc2ccco2)C(=O)/C1=C\c1ccc([N+](=O)[O-])cc1,-2,-2,-3,24*,12
CCCOC(=O)C1=C(C)NC2=C(C(=O)C(C(=O)OC)C(C)C2)C1c1ccc(N(CC)CC)cc1 (stereo unspecified),20*,2,-2,2,6
CCNc1ccccc(C(=O)/C=C/c2ccc3c(c2)OCO3)c1=O,-2,-5,5,26*,44*
CC(/C=N\NC(=O)CSc1nnc(-c2ccc(Br)cc2)n1-c1ccccc1)=C\c1ccco1,/,/,2,5,/
O=C(COc1ccccc1)N1CCN(S(=O)(=O)c2cccs2)CC1,19*,1,0,0,3
O=C(/C=C1\NC2(CCCC2)Cc2ccccc21)N1CCOCC1,1,-1,5,27*,-4
COc1ccc(C(=O)OCCN2CCN(C3CN(Cc4cn(Cc5cccc(C)c5)nn4)S(=O)(=O)C3)CC2)cc1OC (stereo unspecified),/,/,8,-1,/
O=C1CSC(=S)N1Nc1ccccc1,/,/,8,24*,/
N#CCC[C@H]1CC[C@]2(CCCN(Cc3ccc(Br)cc3)C2)O1,/,/,6,3,/
CN1C2=N[C@@H](c3ccccc3)CC(=O)N2/C(=C\c2ccccc2)[C@H]1c1ccccc1,/,/,-13,2,/
Cc1cccn2c(=O)c3cc(C#N)c(=NC(=O)c4ccco4)n(Cc4ccco4)c3nc12,1,-3,-9,12,4
CCN(Cc1ccccc1)Cc1c(C)[nH]c2c(C)c(C)ccc2c1=O,48*,-1,6,0,0
COc1cc2c(cc1NC(=O)CSc1nnc(-c3ccccc3C)n1Cc1ccco1)oc1ccccc12,/,/,-11,17,/
O=C(Nc1ccc(F)cc1)Nc1c(-c2ccccc2)nc2ncccn12,/,/,3,0,/
N#CCC[C@H]1CC[C@]2(CCCN(C(=O)c3ccccc3)C2)O1,/,/,-7,3,/
CC(=O)Nc1ccc(SCC(=O)c2cc(C)n(-c3ccccc3)c2C)cc1,-3,6,-3,4,2
C[C@H]1[C@@H](OC(=O)Nc2ccccc2C(F)(F)F)CC[C@@]23CCCN2C(=O)CCC[C@@H]13,/,/,-7,-3,/
O=C(NC(Cc1ccccc1)C(=O)O)/C(=C/c1ccco1)NC(=O)c1cccc([N+](=O)[O-])c1 (stereo unspecified),4,-8,4,7,4
COc1ccc(-c2nc(C)ncc2N=Nc2ccccc2)cc1,4,0,-4,-3,8
CCOc1ccccc1NC(=O)c1cc2c(C)nn(-c3ccccc3)c2s1,/,/,-1,0,/
SMILES,CTSL1 counter,PAD4 FP inh,TDP2 inh,PRMT1 FP inh,GSTO1 counter
O=C(CSc1nnc(CNC(=O)c2ccccc2)o1)Nc1ccc2c(c1)OCCO2,-3,1,-5,1,0
O=Cc1[nH]c2ccccc2c1N(C(=O)CCl)c1ccc([N+](=O)[O-])cc1,2,11,1,6,73*
Cc1ccc(S(=O)(=O)N2CCOCC2)cc1C(=O)NCC1CCCO1 (stereo unspecified),28*,-1,-2,-1,2
CC1=C(C(=O)O)N2C(=O)C(NC(=O)c3nn(C)cc3Cl)C2SC1 (stereo unspecified),0,-1,0,6,-5
Fc1ccccc1/C=N/n1cc(-c2ccccc2)[nH]c1=S,2,2,-7,24*,-10
O=C(OCC(=O)N1CCCC1)c1cc([N+](=O)[O-])ccc1Cl,-4,-1,8,-4,16
O=C(/C=C/Nc1ccccc1)c1ccccc1,2,-1,1,0,3
Cc1ccc(C)c(/C=N/n2cc(-c3ccccc3)[nH]c2=S)c1,0,-2,-1,24*,1
CC1(C)CC(=O)C2=C(C1)OC1=C(C(=O)CC(C)(C)C1)C2c1cccc([N+](=O)[O-])c1,/,/,1,0,/
